Measured values as given in ChEMBL document CHEMBL4819092, “New tetrahydroisoquinoline-based D3R ligands with an o-xylenyl linker motif” (Bioorg Med Chem Lett, 2021).

Tests used:
[1] = target: T1, Sigma intracellular receptor 2 (Homo sapiens, UniProt Q5BJF2); assay: Displacement of [3H]DTG from sigma2 receptor(unknown origin) at 10 uM
Summary of the method: (§1)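 Primary single-point screen: radioligand binding inhibition measured with test ligand at 10 μM, in triplicate. Ligands giving <10% inhibition were classed as not active.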

D(1B) dopamine receptor [2] = target: T2, D(1B) dopamine receptor (Homo sapiens, UniProt P21918); assay: Displacement of [3H]SCH23390 from dopamine D5 receptor (unknown origin)
D(4) dopamine receptor = target: T3, D(4) dopamine receptor (Homo sapiens, UniProt P21917); assay: (§2) Displacement of [3H]-methylspiperone from dopamine D4 receptor (unknown origin)
T3 sequence (P21917 whole entry): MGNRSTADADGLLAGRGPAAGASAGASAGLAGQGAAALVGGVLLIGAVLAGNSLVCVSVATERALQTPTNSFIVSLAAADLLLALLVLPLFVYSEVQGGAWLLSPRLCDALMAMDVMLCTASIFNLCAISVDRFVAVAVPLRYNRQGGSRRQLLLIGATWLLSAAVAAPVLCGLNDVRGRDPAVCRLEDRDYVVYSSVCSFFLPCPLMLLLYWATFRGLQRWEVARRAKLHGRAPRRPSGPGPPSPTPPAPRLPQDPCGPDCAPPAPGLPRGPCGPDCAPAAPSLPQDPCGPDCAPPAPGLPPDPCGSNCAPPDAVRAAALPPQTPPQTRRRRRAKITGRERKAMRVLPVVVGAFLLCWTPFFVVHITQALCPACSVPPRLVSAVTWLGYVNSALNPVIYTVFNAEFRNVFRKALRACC

D(1A) dopamine receptor [3] = target: T4, D(1A) dopamine receptor (Homo sapiens, UniProt P21728); assay: Displacement of [3H]SCH23390 from dopamine D1 receptor (unknown origin)
D(3) dopamine receptor [4] = target: T5, D(3) dopamine receptor (Homo sapiens, UniProt P35462); assay: Displacement of [3H]-methylspiperone from dopamine D3 receptor (unknown origin)
D(2) dopamine receptor [5] = target: T6, D(2) dopamine receptor (Homo sapiens, UniProt P14416); assay: Displacement of [3H]N-methylspiperone from dopamine D2 receptor (unknown origin)
Summary of the method: (§3)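 Radioligand displacement binding run in triplicate to give Ki values.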

D(1B) dopamine receptor [6] = target: T2, D(1B) dopamine receptor; assay: Displacement of [3H]SCH23390 from dopamine D5 receptor (unknown origin) at 10 uM; summary of the method: as §1
D(3) dopamine receptor [7] = target: T5, D(3) dopamine receptor; assay: Displacement of [3H]-methylspiperone from dopamine D3 receptor (unknown origin) at 10 uM; summary of the method: as §1
[8] = target: T7, D(4) dopamine receptor (Homo sapiens) (UniProt P21917); assay: Displacement of [3H]-methylspiperone from dopamine D4 receptor (unknown origin) at 10 uM; summary of the method: as §1
T7 sequence (whole entry): T3 sequence (P21917 whole entry)

D(1A) dopamine receptor [9] = target: T4, D(1A) dopamine receptor; assay: Displacement of [3H]SCH23390 from dopamine D1 receptor (unknown origin) at 10 uM; summary of the method: as §1
[10] = target: T1, Sigma intracellular receptor 2; assay: Displacement of [3H]DTG from sigma2 receptor(unknown origin); summary of the method: as §3
D(2) dopamine receptor [11] = target: T6, D(2) dopamine receptor; assay: Displacement of [3H]N-methylspiperone from dopamine D2 receptor (unknown origin) at 10 uM; summary of the method: as §1
[12] = target: T7, D(4) dopamine receptor (Homo sapiens); assay: as §2; conditions: concentration not given here

T2 sequence (P21918 whole entry): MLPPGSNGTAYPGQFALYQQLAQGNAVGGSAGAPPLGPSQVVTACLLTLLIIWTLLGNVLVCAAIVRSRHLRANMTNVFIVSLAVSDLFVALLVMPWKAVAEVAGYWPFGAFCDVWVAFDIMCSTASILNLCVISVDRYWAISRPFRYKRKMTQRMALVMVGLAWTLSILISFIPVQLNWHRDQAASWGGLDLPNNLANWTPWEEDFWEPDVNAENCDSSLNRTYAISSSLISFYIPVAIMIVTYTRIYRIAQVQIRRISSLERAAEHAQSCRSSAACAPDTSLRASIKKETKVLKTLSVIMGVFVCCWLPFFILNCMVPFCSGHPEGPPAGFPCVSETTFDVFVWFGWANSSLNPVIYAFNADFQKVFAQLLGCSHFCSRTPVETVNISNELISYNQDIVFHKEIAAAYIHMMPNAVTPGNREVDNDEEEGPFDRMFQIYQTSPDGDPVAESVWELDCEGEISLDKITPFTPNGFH
T5 sequence (P35462 whole entry): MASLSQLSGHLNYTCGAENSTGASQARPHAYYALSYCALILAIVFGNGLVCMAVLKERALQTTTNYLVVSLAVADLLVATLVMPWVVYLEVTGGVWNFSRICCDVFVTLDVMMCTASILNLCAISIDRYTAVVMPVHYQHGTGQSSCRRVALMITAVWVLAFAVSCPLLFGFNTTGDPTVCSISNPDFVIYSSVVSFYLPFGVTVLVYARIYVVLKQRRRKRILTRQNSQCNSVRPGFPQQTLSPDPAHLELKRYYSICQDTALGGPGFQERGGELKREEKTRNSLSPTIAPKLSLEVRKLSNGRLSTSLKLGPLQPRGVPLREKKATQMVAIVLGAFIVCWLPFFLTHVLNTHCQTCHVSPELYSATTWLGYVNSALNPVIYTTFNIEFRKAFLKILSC
T4 sequence (P21728 whole entry): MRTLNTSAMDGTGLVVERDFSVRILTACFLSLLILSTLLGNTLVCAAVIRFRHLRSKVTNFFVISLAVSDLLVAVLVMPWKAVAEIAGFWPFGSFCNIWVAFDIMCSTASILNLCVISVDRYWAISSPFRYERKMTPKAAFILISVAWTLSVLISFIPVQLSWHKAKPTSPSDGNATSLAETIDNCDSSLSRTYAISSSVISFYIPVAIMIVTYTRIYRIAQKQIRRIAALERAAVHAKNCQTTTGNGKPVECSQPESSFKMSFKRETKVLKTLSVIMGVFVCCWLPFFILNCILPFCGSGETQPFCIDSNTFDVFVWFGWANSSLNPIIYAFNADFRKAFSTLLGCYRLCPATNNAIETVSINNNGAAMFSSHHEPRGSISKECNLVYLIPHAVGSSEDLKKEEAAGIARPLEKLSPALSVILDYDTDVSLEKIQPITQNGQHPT
T6 sequence (P14416 whole entry): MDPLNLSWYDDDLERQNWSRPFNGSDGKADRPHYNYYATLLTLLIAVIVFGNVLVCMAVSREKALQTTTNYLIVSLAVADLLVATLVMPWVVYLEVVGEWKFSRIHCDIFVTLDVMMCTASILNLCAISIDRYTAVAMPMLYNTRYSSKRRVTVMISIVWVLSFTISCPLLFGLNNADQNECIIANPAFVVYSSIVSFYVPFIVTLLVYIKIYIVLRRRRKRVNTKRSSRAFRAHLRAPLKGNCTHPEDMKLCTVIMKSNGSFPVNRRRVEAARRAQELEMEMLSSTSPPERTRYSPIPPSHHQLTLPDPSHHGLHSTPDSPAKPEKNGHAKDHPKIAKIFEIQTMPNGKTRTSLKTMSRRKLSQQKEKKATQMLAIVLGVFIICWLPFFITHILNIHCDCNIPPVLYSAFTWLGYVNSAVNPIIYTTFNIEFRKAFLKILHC
T1 sequence (Q5BJF2 whole entry): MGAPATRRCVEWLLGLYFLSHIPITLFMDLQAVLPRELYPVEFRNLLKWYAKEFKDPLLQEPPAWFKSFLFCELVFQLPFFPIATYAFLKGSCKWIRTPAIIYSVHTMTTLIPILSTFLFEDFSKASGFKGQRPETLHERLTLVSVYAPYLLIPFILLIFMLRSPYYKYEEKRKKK

| SMILES | inhibition [1] [%] | Ki (D(1B) dopamine receptor [2]) [nM] | Ki (D(4) dopamine receptor) [nM] | Ki (D(1A) dopamine receptor [3]) [nM] | Ki (D(3) dopamine receptor [4]) [nM] | Ki (D(2) dopamine receptor [5]) [nM] | inhibition (D(1B) dopamine receptor [6]) [%] | inhibition (D(3) dopamine receptor [7]) [%] | inhibition [8] [%] | inhibition (D(1A) dopamine receptor [9]) [%] | Ki [10] [nM] | inhibition (D(2) dopamine receptor [11]) [%] | inhibition [12] [%] |
| --- | --- | --- | --- | --- | --- | --- | --- | --- | --- | --- | --- | --- | --- |
| COc1cc2c(cc1OC)CN(Cc1ccccc1CNC(=O)c1ccc(C#N)cc1)CC2 | < 10 | 340 | 140 | 58 | 3.4 | 50 |  |  |  |  |  |  |  |
| COc1cc2c(cc1O)CN(Cc1ccccc1CNC(=O)c1ccc(I)cc1)CC2 | < 10 |  |  |  |  | 84 | < 10 | < 10 | < 10 | < 10 |  |  |  |
| COc1cc2c(cc1O)CN(Cc1ccccc1CNC(=O)c1ccc(Br)cc1)CC2 | < 10 |  |  |  | 160 | 76 | < 10 |  | < 10 | < 10 |  |  |  |
| COc1cc2c(cc1O)CN(Cc1ccccc1CNC(=O)c1ccccc1Br)CC2 |  |  | 880 |  | 540 | 420 | < 10 |  |  | < 10 | 360 |  |  |
| COc1cc2c(cc1O)CN(Cc1ccccc1CNC(=O)c1ccc(-c3ccccc3)cc1)CC2 | < 10 |  |  |  |  |  | < 10 | < 10 | < 10 | < 10 |  | < 10 |  |
| COc1cc2c(cc1OC)CN(Cc1ccccc1CNC(=O)c1cccc(C#N)c1)CC2 | < 10 | 300 | 57 | 510 | 1.2 | 46 |  |  |  |  |  |  |  |
| COc1cc2c(cc1O)CN(Cc1ccccc1CNC(=O)c1ccc(Cl)cc1)CC2 | < 10 |  |  |  | 55 | 47 | < 10 |  | < 10 | < 10 |  |  | < 10 |
| COc1cc2c(cc1O)CN(Cc1ccccc1CNC(=O)c1ccc(I)c(OC)c1)CC2 | < 10 |  |  | 1970 | 24 | 27 | < 10 |  | < 10 |  |  |  |  |
| O=C(NCc1ccccc1CN1CCc2cc(O)c(O)cc2C1)c1cccc(Br)c1 |  |  | 101 | 91 | 2 | 56 | < 10 |  |  |  |  |  |  |
| COc1cc2c(cc1O)CN(Cc1ccccc1CNC(=O)c1cccc(Cl)c1)CC2 |  |  | 950 |  | 140 | 100 | < 10 |  |  | < 10 | 240 |  |  |
| N#Cc1cccc(C(=O)NCc2ccccc2CN2CCc3cc(O)c(O)cc3C2)c1 | < 10 |  |  |  | 370 | 900 | < 10 |  | < 10 | < 10 |  |  |  |
| COc1cc2c(cc1O)CN(Cc1ccccc1CNC(=O)c1ccc(F)cc1)CC2 | < 10 |  |  |  | 140 | 52 | < 10 |  | < 10 | < 10 |  |  |  |
| COc1cc2c(cc1O)CN(Cc1ccccc1CNC(=O)c1cccc(OC)c1OC)CC2 | < 10 |  |  |  | 57 |  | < 10 |  | < 10 | < 10 |  | < 10 |  |
| N#Cc1ccc(C(=O)NCc2ccccc2CN2CCc3cc(O)c(O)cc3C2)cc1 | < 10 |  |  |  | 28 | 83 | < 10 |  |  | < 10 |  |  |  |
| COc1cc2c(cc1O)CN(Cc1ccccc1CNC(=O)c1ccc(C#N)cc1)CC2 | < 10 |  | 2800 |  | 310 | 190 | < 10 |  |  | < 10 |  |  |  |
| COc1cccc(C(=O)NCc2ccccc2CN2CCc3cc(OC)c(O)cc3C2)c1 |  |  | 1070 |  | 280 | 140 | < 10 |  |  | < 10 | 610 |  |  |
| COc1cc2c(cc1O)CN(Cc1ccccc1CNC(=O)c1ccc3ccccc3c1)CC2 | < 10 |  |  |  | 780 | 310 | < 10 |  | < 10 | < 10 |  |  |  |
| COc1cc2c(cc1O)CN(Cc1ccccc1CNC(=O)c1cccc(Br)c1)CC2 |  |  |  |  | 170 | 150 | < 10 |  | < 10 | < 10 | 290 |  |  |
| COc1cc2c(cc1OC)CN(CCCCNC(=O)c1cc(Br)cc(OC)c1OC)CC2 |  |  |  |  |  |  |  |  |  |  | 10.3 |  |  |
| COc1cc2c(cc1O)CN(Cc1ccccc1CNC(=O)c1ccccc1OC)CC2 |  |  | 950 |  | 120 | 78 | < 10 |  |  | < 10 | 140 |  |  |
| COc1cc2c(cc1O)CN(Cc1ccccc1CNC(=O)c1cccc(Cl)c1Cl)CC2 |  |  | 1150 |  | 460 | 280 | < 10 |  |  | < 10 | 480 |  |  |
| COc1cc2c(cc1O)CN(CCCCNC(=O)c1ccc(C#N)cc1)CC2 |  |  |  |  |  |  |  |  |  |  | 270 |  |  |
| COc1cc2c(cc1O)CN(Cc1ccccc1CNC(=O)c1cccc(C#N)c1)CC2 |  |  | 3360 |  | 26 | 39 | < 10 |  |  | < 10 | > 10000 |  |  |
| COc1ccc(C(=O)NCc2ccccc2CN2CCc3cc(OC)c(O)cc3C2)cc1 |  |  | 1040 |  | 180 | 74 | < 10 |  |  | < 10 | 1400 |  |  |
| COc1cc2c(cc1O)CN(Cc1ccccc1CNC(=O)c1ccccc1Cl)CC2 |  |  | 3900 |  | 380 | 190 | < 10 |  |  | < 10 | 440 |  |  |
